beta cell repl: inducers of MIN6 beta-cell proliferation, primary screen, ATP luminescence, uHTS | MIN6 cells proliferation, ATPlite luminescence, 48 h; cells starved in 0.2% serum; 100% = growth in 10% serum | proliferation, % at 10 µM | 330,000 compounds, 0.29% hits | AID 2380, 2010;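 active means compounds whose signal lies at least 3.5 SD above the mean of all wells on their plate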
SR-BI DiI-HDL act: activators of SR-BI mediated DiI-HDL uptake, primary screen, ldlA[mSR-BI] CHO cells, DiI fluorescence; 3 h; 100 = double the neutral-control signal; activation, % at 12.5 µM; 320,000 compounds, 0.096% hits; AID 504775, 2011;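 active means mean replicate activation of at least 60% and every replicate at or above 60%; inconclusive means mean or all-replicate condition met, but not both; inactive means mean below 60% and not all replicates reaching 60%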
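Assay system: CHO ldlA[mSR-BI] cells, LDL receptor-null, SR-BI overexpressing; medium: Ham's F12 with 0.5% BSA, HEPES 25 mM, pH 7.4; also added: DiI-HDL 10 µg/mL; timing: 3 h uptake period with compound, 37 °C; signal: DiI fluorescence, bottom read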
HTR2A ag: mouse Htr2a agonists via beta-arrestin recruitment, primary screen, cell-based, luminescence; CHO-K1 mHTR2A beta-arrestin complementation; percent of 30 µM serotonin response; 5-hydroxytryptamine receptor 2A (Mus musculus), P35363; 360,000 compounds, 0.66% hits; activation, % at 7.6 µM;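 active means activation above a run cutoff, the mean activation of all tested compounds plus 3 SD, cut at about 14% in these data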
Calb FLC: C. albicans growth inhibition with fluconazole, primary screen, CaCi-2 strain, Alamar Blue fluorescence; C. albicans CaCi-2 + fluconazole, 48 h; growth inhibition, % (test concentration not listed); 300,000 compounds, 0.57% hits; AID 1979, 2009;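 active means growth inhibition above about 58% in most replicates, limit read from the data, passing the limit was not always enough; inconclusive means exactly half the replicates above a set limit; inactive means most replicates below a set limit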;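 further: all wells also contain fluconazole at 8 µg/ml as a sub-toxic cotreatment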
Ins promoter up: insulin promoter activators in MIN6 cells, imaging, high-content screening, mouse beta cells; z-score at 5 µM; MIN6 insulin promoter-GFP reporter; hits give high values; 190,000 compounds, 0.3% hits;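 active means z-score above 3 at 5 µM with at least 500 cells counted in the well; inconclusive means wells under 500 cells, flagged as cytotoxic or low count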
SR-BI DiI inh: inhibitors of SR-BI mediated HDL lipid uptake, primary screen, ldlA[mSR-BI] cells, fluorescence, single point | 320,000 compounds, 0.96% hits | inhibition, % at 12.5 µM | ldlA[mSR-BI] CHO cells, DiI-HDL uptake fluorescence, 3 h;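 active means mean replicate inhibition of at least 70% and a set share of replicates each scoring 70 or more; inconclusive means meets just one of the two criteria; inactive means fails both criteria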
Target sequence (Q61009 whole entry, looked up): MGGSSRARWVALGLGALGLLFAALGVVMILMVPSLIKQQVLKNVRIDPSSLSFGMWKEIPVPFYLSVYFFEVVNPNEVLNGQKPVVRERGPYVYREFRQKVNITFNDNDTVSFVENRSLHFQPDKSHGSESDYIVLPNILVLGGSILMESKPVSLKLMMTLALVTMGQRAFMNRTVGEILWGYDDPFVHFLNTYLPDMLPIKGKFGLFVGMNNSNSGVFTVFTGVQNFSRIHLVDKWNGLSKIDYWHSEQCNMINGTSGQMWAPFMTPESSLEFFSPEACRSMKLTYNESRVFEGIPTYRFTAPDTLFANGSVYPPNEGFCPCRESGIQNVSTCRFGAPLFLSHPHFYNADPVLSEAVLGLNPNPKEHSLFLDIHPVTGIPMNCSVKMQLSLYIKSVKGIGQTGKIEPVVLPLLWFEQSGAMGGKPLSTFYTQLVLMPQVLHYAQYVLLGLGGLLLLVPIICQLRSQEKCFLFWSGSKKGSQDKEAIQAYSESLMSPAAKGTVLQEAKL
Large screens that a line does not name were inactive; ! = a repeat was not active. Compounds with a hit are over-represented: about 2.4% of the library has one in this group of screens.

NC(CCc1ccccc1)c1csc(NC(=O)NCC2CCCCC2)n1 (stereo not given)	none (no result: beta cell repl, SR-BI DiI-HDL act, Calb FLC, Ins promoter up, SR-BI DiI inh)
NC(=O)c1c(NC(=O)c2cccnc2)sc2c1CCCC2	Calb FLC inconclusive (no result: Ins promoter up)
COc1ccc(CCN2CC(C(=O)OCc3ccccc3Cl)CC2=O)cc1OC (stereo not given)	none (no result: beta cell repl, Calb FLC, Ins promoter up)
COc1ccc2nc(SC(C)C(=O)NCC(=O)Nc3ccc(F)c(F)c3F)[nH]c2c1 (stereo not given)	none (no result: Calb FLC, Ins promoter up)
CCOC(=O)C1CCCCN1Cc1ccc(F)c(Br)c1 (stereo not given)	none
Cc1ccc(CN2CCN(CCCn3cccn3)CC2CCO)cc1 (stereo not given)	none
Cc1onc(-c2c(Cl)cccc2Cl)c1NC(=O)NN(C)C	none
CC(=O)Nc1ccc(C(=O)OCC(=O)c2ccc(C)c([N+](=O)[O-])c2)cc1	none
CC(/C=C/c1ccccc1)=N\NC(=S)NC(C)C	none
C/C(=N\NC(N)=S)c1ccccc1	SR-BI DiI inh 86
Cc1ccc(NC(=O)c2noc3c2CCc2ccccc2-3)cc1	none (no result: Ins promoter up)
Nc1ncnc2c1ncn2[C@@H]1O[C@H](CNS(=O)(=O)c2cc(S(=O)(=O)c3ccccc3)cs2)[C@@H](O)[C@H]1O	SR-BI DiI-HDL act 130 (no result: beta cell repl, Calb FLC, Ins promoter up)
COc1ccccc1NC(=O)c1ccc(NC(=O)COC(=O)C(C)C)cc1	none
CC1=CC(C)C(=O)N(C)C(C)=C1 (stereo not given)	none (no result: beta cell repl, SR-BI DiI-HDL act, Calb FLC, Ins promoter up, SR-BI DiI inh)
COC(=O)c1c(C)n(-c2ccccc2)c2ccc(O)cc12	Calb FLC 92 (no result: Ins promoter up)
O=C1C=C(c2cccc3c2Oc2ccccc2S3)C[C@@H](c2ccc(Cl)cc2)C1	none (no result: Calb FLC, Ins promoter up)
O=C(c1ccco1)N1CCN(C(=O)C2CC2)CC1	SR-BI DiI-HDL act 67
CSc1nc(Cl)c(C#N)c(-c2ccc(C)cc2)n1	Calb FLC 81
CCN(CC)C(=O)C1CCCN(c2ccc([N+](=O)[O-])cc2/C=N/NC(=O)c2cccc([N+](=O)[O-])c2)C1 (stereo not given)	SR-BI DiI inh 90 (no result: Ins promoter up)
CN(C)c1ncnc2c1ncn2[C@H]1CN(Cc2cccnc2)C[C@@H](CO)O1	none (no result: beta cell repl, SR-BI DiI-HDL act, Calb FLC, Ins promoter up, SR-BI DiI inh)
COC(=O)c1cc2c(-c3ccccc3)cc3ccccn3c-2c1C(=O)OC	SR-BI DiI inh 85 (no result: Ins promoter up)
N#Cc1cc2c(nc1SCC1COc3ccccc3O1)CCC2 (stereo not given)	none
COC(=O)c1cccc(NC(=O)c2ccco2)c1	none (no result: Ins promoter up)
C/C(=C\C(=O)c1ccccc1)NNC(=O)c1ccc(Cl)cc1	SR-BI DiI inh 91 (no result: Ins promoter up)
O=C(CC(NC(=O)C(F)(F)F)c1ccccc1)Nc1nnc(CCc2ccccc2)s1 (stereo not given)	none
NC(=O)[C@H]1CC2(CC(c3cccc(NC(=O)COc4ccc(Cl)cc4)c3)=NO2)CN1C(=O)c1ccccc1C(=O)c1ccccc1 (stereo not given in full)	SR-BI DiI inh 77
CCOC(=O)Cc1csc(NC(=O)c2sc3nc4c(C)cc(C)cc4cc3c2N)n1	SR-BI DiI inh 80 (no result: Ins promoter up)
CCCCCCCCCCC[N+](C)(C)CC/C=C1/c2ccccc2Sc2ccc(Cl)cc21	Calb FLC 84 (no result: Ins promoter up)
COc1ccc(-c2[nH]c(-c3ccccc3)nc2SCC(=O)Nc2nccs2)cc1	none (no result: Calb FLC)
O=C(Nc1cc2c3c(c1)CC(=O)N3CCC2)c1ccc(Cl)cc1	SR-BI DiI inh 79 (no result: Ins promoter up)
Cc1ccc(C)c(NC(=O)C(C)CC2COCCO2)c1 (stereo not given)	Ins promoter up 3.5
Cc1ccn2c(/C=N/OCc3cccc(F)c3)c(-c3ccc(Cl)cc3)nc2c1	SR-BI DiI inh 78 (no result: Ins promoter up)
CCn1c(SCC(=O)O)nc2ccccc21	none
O=C(CCCOc1ccc(Cl)cc1Cl)N/N=C/c1cccc([N+](=O)[O-])c1	SR-BI DiI-HDL act 330
COc1ccccc1Nc1cc(C(=O)NC2CCCC2)c2ccccc2n1	none (no result: Ins promoter up)
Cc1ccc(N2NC(C)(c3cccs3)NC2=S)cc1 (stereo not given)	Calb FLC 105
CCCCC(=O)Nc1cc(Cl)ccc1C(=O)O	none
CCCCn1c(SCC(=O)O)nc2ccccc21	Ins promoter up 3.5
CN1\C(=C/C=C/C=C/C=[N+](C)C)C(C)(C)c2ccccc21	SR-BI DiI-HDL act 182.1, Ins promoter up inconclusive (no result: beta cell repl)
CCN=c1scc(-c2ccc3c(c2)NC(=O)CO3)n1N=C1CCCC1	Calb FLC 93, Ins promoter up inconclusive
O=C(c1ccc(Cl)cc1)N1CCN(c2ccnc3cc(Cl)ccc23)CC1	Calb FLC 99.1 (no result: beta cell repl, Ins promoter up)
COc1ccc(NC(=O)CN(C)C(=O)C(C)Oc2ccc(Br)cc2)cc1 (stereo not given)	none (no result: Ins promoter up)
Cc1cc(CCNC=O)c(C)c2c1oc1ccccc12	none (no result: beta cell repl, Calb FLC, Ins promoter up)
Fc1cc(NC(=S)NCc2ccc(CNC(=S)Nc3ccc(Cl)c(F)c3)cc2)ccc1Cl	SR-BI DiI inh 73
CC(C#N)(NC(=O)CN1CCN(S(=O)(=O)c2cccc(F)c2)CC1)C1CC1 (stereo not given)	none (no result: beta cell repl, SR-BI DiI-HDL act, Calb FLC, Ins promoter up, SR-BI DiI inh)
Cc1ccc(C)c(Oc2ncnc(N)c2[N+](=O)[O-])c1	none
CCOc1cc(NC(=S)Nc2ccccc2)c(OCC)cc1NC(=O)c1ccccc1	SR-BI DiI inh 81 (no result: Ins promoter up)
O=C(NC1=NCCS1)C1Cc2ccccc2CN1C(=O)c1ccccc1 (stereo not given)	SR-BI DiI-HDL act inconclusive, Ins promoter up 3.06
CC1CN(S(=O)(=O)c2cccc(C(=O)N(Cc3nnc(-c4ccccc4Cl)o3)C3CC3)c2)CC(C)O1 (stereo not given)	none (no result: Ins promoter up)
CCCCCCCCCCCCCCCCn1cc[n+](C)c1	Calb FLC 86!, Ins promoter up inconclusive
Cc1cc(N(C)C(=O)c2ccc3c(c2)S(=O)(=O)c2cc(Cl)ccc2C3=O)c(C(F)(F)F)o1	SR-BI DiI inh 74 (no result: Calb FLC, Ins promoter up)
NS(=O)(=O)c1ccc(N=Nc2c(-c3ccccc3)[nH]n(-c3nc(-c4ccccc4)cs3)c2=O)cc1	SR-BI DiI inh 112.1
Cc1noc(C)c1C(=O)OC(C)C(=O)c1ccc(C(C)(C)C)cc1 (stereo not given)	none (no result: beta cell repl, SR-BI DiI-HDL act, Calb FLC, Ins promoter up, SR-BI DiI inh)
CC(C)C[C@@H](CN)NC(=O)c1nc[nH]c1C(=O)N[C@@H](CC(=O)O)C(=O)CNC[C@H](C)NC(=O)c1nc[nH]c1C(=O)N[C@@H](CC(=O)O)C(=O)O	none (no result: beta cell repl, Calb FLC, Ins promoter up)
